From article PMC9477609 (Journal of Molecular Liquids, 2022)
Values after ≈ are worked out from the molar mass of the structure shown.

What was measured:
[1] = cited from earlier work
[2] = water solubility of neat and equilibrated powders; type: physicochemical; conditions: for water solubility: neat and solvent-equilibrated dry powders
[3] = in water, PBS (pH 7.4), SGF and SIF; no reference given; cited from earlier work
snails = conditions: cited from earlier work
MCF-7 = conditions: read-out: cell proliferation inhibitor IC50; MCF-7 ref 5; cited from earlier work
[4] = apparent thermodynamic analysis: dissolution Gibbs free energy; type: physicochemical
How it was run: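 Excess solid was added to the pure solvent, vortexed and sonicated, then shaken for 24 h at 300 rpm at each temperature from 298.15 to 323.15 K. Samples were centrifuged for 20 min at 8000 rpm and 25 °C. Supernatant was diluted in MeOH/water 8:2 and read by absorbance at 330 nm against a 5–35 µg/mL calibration. Mole fraction solubility was the mean of triplicates. Dissolution thermodynamics came from Van't Hoff analysis.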

parasitic proliferation = conditions: cited from earlier work
MDA-MB-231 = conditions: human breast cancer cell lines (MDA-MB-231) ref 5; cited from earlier work
hepatitis C virus = conditions: cited from earlier work

## CO [methanol]
[1]
  log P: −0.69

## C[S+](C)[O-] [dimethyl sulfoxide]
[1]
  log P: −1.35

## O=C(Nc1ccc([N+](=O)[O-])cc1Cl)c1cc(Cl)ccc1O [NCL-DMSO]
[2]
  water solubility: 18.082 ± 0.045 µg/mL (≈ 55.3 µM)

## O=C(Nc1ccc([N+](=O)[O-])cc1Cl)c1cc(Cl)ccc1O [niclosamide, N-(2′-chloro-4′-nitrophenyl)-5-chlorosalicylamide]
[2]; water
  solubility: 20.76 ± 0.099 µg/mL (≈ 63.5 µM)
[3]
  aqueous solubility: 6 to 20 µg/mL
snails
  lethal concentration in snails: 0.3 mg/L
MCF-7
  IC50: 1060 nM
[4]; 1-butanol, 298.15 K
  ΔdisG, dissolution Gibbs free energy: -0.48423 kcal/mol
[4]; 1-butanol, 303.15 K
  ΔdisG, dissolution Gibbs free energy: -0.48341 kcal/mol
[4]; 1-butanol, 308.15 K
  ΔdisG, dissolution Gibbs free energy: -0.48255 kcal/mol
[4]; 1-butanol, 313.15 K
  ΔdisG, dissolution Gibbs free energy: -0.48176 kcal/mol
[4]; 1-butanol, 318.15 K
  ΔdisG, dissolution Gibbs free energy: -0.48088 kcal/mol
[4]; 1-butanol, 323.15 K
  ΔdisG, dissolution Gibbs free energy: -0.48009 kcal/mol
[4]; 2-propanol, 298.15 K
  ΔdisG, dissolution Gibbs free energy: -0.09434 kcal/mol
[4]; 2-propanol, 303.15 K
  ΔdisG, dissolution Gibbs free energy: -0.09015 kcal/mol
[4]; 2-propanol, 308.15 K
  ΔdisG, dissolution Gibbs free energy: -0.08597 kcal/mol
[4]; 2-propanol, 313.15 K
  ΔdisG, dissolution Gibbs free energy: -0.08179 kcal/mol
[4]; 2-propanol, 318.15 K
  ΔdisG, dissolution Gibbs free energy: -0.07763 kcal/mol
[4]; 2-propanol, 323.15 K
  ΔdisG, dissolution Gibbs free energy: -0.07345 kcal/mol
[4]; DMSO, 298.15 K
  ΔdisG, dissolution Gibbs free energy: 0.1837 kcal/mol
[4]; DMSO, 303.15 K
  ΔdisG, dissolution Gibbs free energy: 0.1905 kcal/mol
[4]; DMSO, 308.15 K
  ΔdisG, dissolution Gibbs free energy: 0.1973 kcal/mol
[4]; DMSO, 313.15 K
  ΔdisG, dissolution Gibbs free energy: 0.2041 kcal/mol
[4]; DMSO, 318.15 K
  ΔdisG, dissolution Gibbs free energy: 0.2109 kcal/mol
[4]; DMSO, 323.15 K
  ΔdisG, dissolution Gibbs free energy: 0.2177 kcal/mol
[4]; Ethanol, 298.15 K
  ΔdisG, dissolution Gibbs free energy: 0.3086 kcal/mol
[4]; Ethanol, 303.15 K
  ΔdisG, dissolution Gibbs free energy: 0.31637 kcal/mol
[4]; Ethanol, 308.15 K
  ΔdisG, dissolution Gibbs free energy: 0.32414 kcal/mol
[4]; Ethanol, 313.15 K
  ΔdisG, dissolution Gibbs free energy: 0.33191 kcal/mol
[4]; Ethanol, 318.15 K
  ΔdisG, dissolution Gibbs free energy: 0.33967 kcal/mol
[4]; Ethanol, 323.15 K
  ΔdisG, dissolution Gibbs free energy: 0.34744 kcal/mol
[4]; Methanol, 298.15 K
  ΔdisG, dissolution Gibbs free energy: 1.3769 kcal/mol
[4]; Methanol, 303.15 K
  ΔdisG, dissolution Gibbs free energy: 1.3941 kcal/mol
[4]; Methanol, 308.15 K
  ΔdisG, dissolution Gibbs free energy: 1.4113 kcal/mol
[4]; Methanol, 313.15 K
  ΔdisG, dissolution Gibbs free energy: 1.4285 kcal/mol
[4]; Methanol, 318.15 K
  ΔdisG, dissolution Gibbs free energy: 1.4457 kcal/mol
[4]; Methanol, 323.15 K
  ΔdisG, dissolution Gibbs free energy: 1.463 kcal/mol
[4]; PEG-200, 298.15 K
  ΔdisG, dissolution Gibbs free energy: -0.1837 kcal/mol
[4]; PEG-200, 303.15 K
  ΔdisG, dissolution Gibbs free energy: -0.1807 kcal/mol
[4]; PEG-200, 308.15 K
  ΔdisG, dissolution Gibbs free energy: -0.1777 kcal/mol
[4]; PEG-200, 313.15 K
  ΔdisG, dissolution Gibbs free energy: -0.1747 kcal/mol
[4]; PEG-200, 318.15 K
  ΔdisG, dissolution Gibbs free energy: -0.1717 kcal/mol
[4]; PEG-200, 323.15 K
  ΔdisG, dissolution Gibbs free energy: -0.1687 kcal/mol
[4]; PEG-400, 298.15 K
  ΔdisG, dissolution Gibbs free energy: -0.50012 kcal/mol
[4]; PEG-400, 303.15 K
  ΔdisG, dissolution Gibbs free energy: -0.50024 kcal/mol
[4]; PEG-400, 308.15 K
  ΔdisG, dissolution Gibbs free energy: -0.50038 kcal/mol
[4]; PEG-400, 313.15 K
  ΔdisG, dissolution Gibbs free energy: -0.50048 kcal/mol
[4]; PEG-400, 318.15 K
  ΔdisG, dissolution Gibbs free energy: -0.50067 kcal/mol
[4]; PEG-400, 323.15 K
  ΔdisG, dissolution Gibbs free energy: -0.50079 kcal/mol
[4]; Water, 298.15 K
  ΔdisG, dissolution Gibbs free energy: 0.1407 kcal/mol
[4]; Water, 303.15 K
  ΔdisG, dissolution Gibbs free energy: 0.1507 kcal/mol
[4]; Water, 308.15 K
  ΔdisG, dissolution Gibbs free energy: 0.1608 kcal/mol
[4]; Water, 313.15 K
  ΔdisG, dissolution Gibbs free energy: 0.1709 kcal/mol
[4]; Water, 318.15 K
  ΔdisG, dissolution Gibbs free energy: 0.181 kcal/mol
[4]; Water, 323.15 K
  ΔdisG, dissolution Gibbs free energy: 0.1911 kcal/mol
Parasitic proliferation
  parasitic proliferation inhibitor MIC50: 200–250 nM/L
MDA-MB-231
  apoptosis inducer, concentration: 1–10 µM/L
Hepatitis C virus
  hepatitis C virus replication inhibitor: 0.16 µM/L

## O=C(Nc1ccc([N+](=O)[O-])cc1Cl)c1cc(Cl)ccc1O [NCL-MeOH]
[2]
  water solubility: 16.261 ± 0.082 µg/mL (≈ 49.7 µM)
